Test system: Fibroblast
Assay: Multiplex assay against human fibroblast
Format: toxicity, cell-based
Method in brief: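 Compound was added to live cells that had been stained at seeding with Hoechst33342, BioTracker Green Microtubule Cytoskeleton Dye, MitoTracker Red and Annexin V Alexa Fluor 680, and imaging followed on a CQ1 microscope at 37°C and 5% CO2. CellPathfinder machine-learning gating divided cells into Hoechst high-intensity objects or normal cells, normal cells into healthy, pyknosed or fragmented nuclei, and pyknosed cells into mitotic or apoptotic. Tubulin, mitochondrial-mass and membrane-permeability phenotypes are per cents of healthy-nucleus cells.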

[1] = 12 h, 1 µM, compound concentration 1 uM, replicate 1
[2] = 12 h, 1 µM, compound concentration 1 uM, replicate 2
[3] = 12 h, 10 µM, compound concentration 10 uM, replicate 1
[4] = 12 h, 10 µM, compound concentration 10 uM, replicate 2
[5] = 24 h, 1 µM, compound concentration 1 uM, replicate 1
[6] = 24 h, 1 µM, compound concentration 1 uM, replicate 2
[7] = 24 h, 10 µM, compound concentration 10 uM, replicate 1
[8] = 24 h, 10 µM, compound concentration 10 uM, replicate 2
[9] = 48 h, 1 µM, compound concentration 1 uM, replicate 1
[10] = 48 h, 1 µM, compound concentration 1 uM, replicate 2
[11] = 48 h, 10 µM, compound concentration 10 uM, replicate 1
[12] = 48 h, 10 µM, compound concentration 10 uM, replicate 2

## O=C(Nc1ccc(-n2nc(-c3cccnc3)cc2C(F)(F)F)cn1)c1ccc(-c2ccccc2)c(F)c1 [BI 2049]
[1]
  Population Apoptotic (%): 63%
  Population Fragmented Nuclei (%): 29%
  Population Healthy Nuclei (%): 30%
  Population Hoechst High Intensity Objects (%): 10%
  Population Membrane Permeable-Phenotype (%): 32%
  Population Mitochondria Different-Phenotype (%): 8%
  Population Mitotic Cells (%): 36%
  Population Normal (%): 89%
  Population Pyknosed Nuclei (%): 40%
  Population Tubulin-Different-Phenotype (%): 44%
  Total Cell Count: 92
[2]
  Population Apoptotic (%): 50%
  Population Fragmented Nuclei (%): 4%
  Population Healthy Nuclei (%): 85%
  Population Hoechst High Intensity Objects (%): 8%
  Population Membrane Permeable-Phenotype (%): 3%
  Population Mitochondria Different-Phenotype (%): 7%
  Population Mitotic Cells (%): 50%
  Population Normal (%): 91%
  Population Pyknosed Nuclei (%): 9%
  Total Cell Count: 69
[3]
  Population Apoptotic (%): 58%
  Population Fragmented Nuclei (%): 11%
  Population Healthy Nuclei (%): 41%
  Population Hoechst High Intensity Objects (%): 9%
  Population Membrane Permeable-Phenotype (%): 22%
  Population Mitochondria Different-Phenotype (%): 22%
  Population Mitotic Cells (%): 41%
  Population Normal (%): 90%
  Population Pyknosed Nuclei (%): 46%
  Population Tubulin-Different-Phenotype (%): 62%
  Total Cell Count: 93
[4]
  Population Apoptotic (%): 0%
  Population Fragmented Nuclei (%): 18%
  Population Healthy Nuclei (%): 81%
  Population Hoechst High Intensity Objects (%): 6%
  Population Membrane Permeable-Phenotype (%): 4%
  Population Mitochondria Different-Phenotype (%): 12%
  Population Mitotic Cells (%): 0%
  Population Normal (%): 93%
  Population Pyknosed Nuclei (%): 0%
  Population Tubulin-Different-Phenotype (%): 8%
  Total Cell Count: 65
[5]
  Population Apoptotic (%): 61%
  Population Fragmented Nuclei (%): 32%
  Population Healthy Nuclei (%): 36%
  Population Hoechst High Intensity Objects (%): 14%
  Population Membrane Permeable-Phenotype (%): 32%
  Population Mitochondria Different-Phenotype (%): 12%
  Population Mitotic Cells (%): 38%
  Population Normal (%): 85%
  Population Pyknosed Nuclei (%): 30%
  Population Tubulin-Different-Phenotype (%): 58%
  Total Cell Count: 98
[6]
  Population Apoptotic (%): 25%
  Population Fragmented Nuclei (%): 7%
  Population Healthy Nuclei (%): 83%
  Population Hoechst High Intensity Objects (%): 7%
  Population Membrane Permeable-Phenotype (%): 4%
  Population Mitochondria Different-Phenotype (%): 9%
  Population Mitotic Cells (%): 75%
  Population Normal (%): 92%
  Population Pyknosed Nuclei (%): 8%
  Population Tubulin-Different-Phenotype (%): 37%
  Total Cell Count: 96
[7]
  Population Apoptotic (%): 66%
  Population Fragmented Nuclei (%): 24%
  Population Healthy Nuclei (%): 42%
  Population Hoechst High Intensity Objects (%): 8%
  Population Membrane Permeable-Phenotype (%): 12%
  Population Mitochondria Different-Phenotype (%): 17%
  Population Mitotic Cells (%): 33%
  Population Normal (%): 91%
  Population Pyknosed Nuclei (%): 32%
  Population Tubulin-Different-Phenotype (%): 46%
  Total Cell Count: 99
[8]
  Population Apoptotic (%): 0%
  Population Fragmented Nuclei (%): 11%
  Population Healthy Nuclei (%): 84%
  Population Hoechst High Intensity Objects (%): 3%
  Population Membrane Permeable-Phenotype (%): 4%
  Population Mitochondria Different-Phenotype (%): 13%
  Population Mitotic Cells (%): 100%
  Population Normal (%): 96%
  Population Pyknosed Nuclei (%): 3%
  Population Tubulin-Different-Phenotype (%): 10%
  Total Cell Count: 82
[9]
  Population Apoptotic (%): 64%
  Population Fragmented Nuclei (%): 26%
  Population Healthy Nuclei (%): 45%
  Population Hoechst High Intensity Objects (%): 9%
  Population Membrane Permeable-Phenotype (%): 40%
  Population Mitochondria Different-Phenotype (%): 2%
  Population Mitotic Cells (%): 36%
  Population Normal (%): 90%
  Population Pyknosed Nuclei (%): 28%
  Population Tubulin-Different-Phenotype (%): 37%
  Total Cell Count: 97
[10]
  Population Apoptotic (%): 100%
  Population Fragmented Nuclei (%): 25%
  Population Healthy Nuclei (%): 72%
  Population Hoechst High Intensity Objects (%): 16%
  Population Membrane Permeable-Phenotype (%): 17%
  Population Mitotic Cells (%): 0%
  Population Normal (%): 83%
  Population Pyknosed Nuclei (%): 1%
  Population Tubulin-Different-Phenotype (%): 5%
  Total Cell Count: 66
[11]
  Population Apoptotic (%): 72%
  Population Fragmented Nuclei (%): 30%
  Population Healthy Nuclei (%): 50%
  Population Hoechst High Intensity Objects (%): 15%
  Population Membrane Permeable-Phenotype (%): 35%
  Population Mitochondria Different-Phenotype (%): 14%
  Population Mitotic Cells (%): 27%
  Population Normal (%): 84%
  Population Pyknosed Nuclei (%): 18%
  Population Tubulin-Different-Phenotype (%): 64%
  Total Cell Count: 113
[12]
  Population Apoptotic (%): 100%
  Population Fragmented Nuclei (%): 14%
  Population Healthy Nuclei (%): 85%
  Population Hoechst High Intensity Objects (%): 9%
  Population Membrane Permeable-Phenotype (%): 15%
  Population Mitochondria Different-Phenotype (%): 1%
  Population Mitotic Cells (%): 0%
  Population Normal (%): 90%
  Population Pyknosed Nuclei (%): 0%
  Population Tubulin-Different-Phenotype (%): 35%
  Total Cell Count: 140

Reference: ChEMBL document CHEMBL4689842, “EUbOPEN Chemogenomics Library wave 1” (2021)
